Measured values: the RNAGym collection of RNA variant scans (doi:10.1038/s41586-018-0170-7)

B1: tRNA (parent)
chain: GUUCCGUUGGCGUAAUGGUAACGCGUCUCCCUCCUAAGGAGAAGACUGCGGGUUCGAGUCCCGUACGGAACG

Variants of: B1
Experiment: yeast fitness, log relative to wild type (ln ratio); higher = fitter; tRNA-Arg(CCU), competitive growth, 37 C, 1 M NaCl
Summary of the method: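 BY4742 cells without the chromosomal tRNA-Arg(CCU) gene carried a combinatorial variant library on a HIS3 centromeric plasmid, from two independent transformations. After 4 generations in SC-HIS at 30 °C, pools spent ~6.5 generations (~26.5 h) in SC-HIS 1M NaCl at 37 °C, giving three outputs per input, and 125 bp paired-end Illumina reads counted the variants. Fitness is the natural log of each genotype's generations over the wild type's, with generations taken as OD-scaled log2 output/input frequency weighted by inverse variance across replicates.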

| Variant | yeast fitness (ln) |
| --- | --- |
| GUUCCGUUGGCGUAAUGGUAACGCGUCUCCCUCCUAAGGAGAAGACUGCGGGUUCGAGUCCCGUACGGGGUG | -0.222 |
| GUUCCGUUGGCGUAAUGGUAACGCGUUUCCCUCCUAAGGAGACGACUGCGGGUUCGAGUCCCGUACGGAGUG | -0.112 |
| GGUCCUUUGGCGUAAUGGUAACGCGUUUCCCUCCUAAGGAGAAGAUUGCGGGUUCGAGUCCCGUAUGGAGCG | -0.176 |
| AGUCCUUUGGCGUAAUGGUAACGCGUCUCCCUCCUAAGGAGACGAUUGCGGGUUCGAGUCCCGUACGGAGCG | -0.235 |
| AUUCCGUUGGCGUAAUGGUAACGCGUUUCCCUCCUAAGGAGAAGACUGCGGGUUCGAGUCCCGUAAGGAUCG | -0.132 |
| GUUCCGUUGGCGUAAUGGUAACGCGUUUCCCUCCUAAGGAGACGACUGCGGGUUCGAGUCCCGUAAGGAGUG | -0.234 |
| GUUCCUUUGGCGUAAUGGUAACGCGUUUCCCUCCUAAGGAGAAGACUGCGGGUUCGAGUCCCGUACGGAGUG | -0.368 |
| GUUCCGUUGGCGUAAUGGUAACGCGUCUCCCUCCUAAGGAGACGAUUGCGGGUUCGAGUCCCGUAAGGGGCG | -0.0183 |
| AGUCCAUUGGCGUAAUGGUAACGCGUCUCCCUCCUAAGGAGACGAUUGCGGGUUCGAGUCCCGUAAGGAGUG | -0.169 |
| GCUCCUUUGGCGUAAUGGUAACGCGUCUCCCUCCUAAGGAGACGAUUGCGGGUUCGAGUCCCGUACGGGGCG | -0.3 |
| AUUCCAUUGGCGUAAUGGUAACGCGUUUCCCUCCUAAGGAGAAGACUGCGGGUUCGAGUCCCGUACGGGUCG | -0.353 |
| GGUCCGUUGGCGUAAUGGUAACGCGUCUCCCUCCUAAGGAGAAGAUUGCGGGUUCGAGUCCCGUAUGGGGCG | -0.174 |
| GCUCCUUUGGCGUAAUGGUAACGCGUCUCCCUCCUAAGGAGAAGACUGCGGGUUCGAGUCCCGUAUGGGAUG | -0.176 |
| GGUCCUUUGGCGUAAUGGUAACGCGUUUCCCUCCUAAGGAGAAGAUUGCGGGUUCGAGUCCCGUACGGGGUG | -0.268 |
| GGUCCAUUGGCGUAAUGGUAACGCGUCUCCCUCCUAAGGAGACGAUUGCGGGUUCGAGUCCCGUAUGGAAUG | -0.212 |
| AUUCCGUUGGCGUAAUGGUAACGCGUUUCCCUCCUAAGGAGAAGAUUGCGGGUUCGAGUCCCGUACGGGGCG | -0.166 |
| GGUCCUUUGGCGUAAUGGUAACGCGUCUCCCUCCUAAGGAGAAGACUGCGGGUUCGAGUCCCGUACGGAGCG | -0.0649 |
| GGUCCUUUGGCGUAAUGGUAACGCGUCUCCCUCCUAAGGAGAAGACUGCGGGUUCGAGUCCCGUACGGAAUG | -0.173 |
| GCUCCUUUGGCGUAAUGGUAACGCGUCUCCCUCCUAAGGAGAAGACUGCGGGUUCGAGUCCCGUAAGGAACG | -0.00733 |
| GGUCCAUUGGCGUAAUGGUAACGCGUCUCCCUCCUAAGGAGAAGACUGCGGGUUCGAGUCCCGUAUGGGUCG | -0.00753 |
| ACUCCGUUGGCGUAAUGGUAACGCGUUUCCCUCCUAAGGAGACGAUUGCGGGUUCGAGUCCCGUAUGGGGUG | -0.2 |
| GGUCCAUUGGCGUAAUGGUAACGCGUCUCCCUCCUAAGGAGACGAUUGCGGGUUCGAGUCCCGUAAGGAUUG | -0.227 |
| ACUCCGUUGGCGUAAUGGUAACGCGUCUCCCUCCUAAGGAGACGAUUGCGGGUUCGAGUCCCGUAUGGGUCG | -0.195 |
| AGUCCUUUGGCGUAAUGGUAACGCGUCUCCCUCCUAAGGAGAAGAUUGCGGGUUCGAGUCCCGUACGGAGUG | -0.257 |
| ACUCCUUUGGCGUAAUGGUAACGCGUUUCCCUCCUAAGGAGAAGAUUGCGGGUUCGAGUCCCGUACGGGUCG | -0.219 |

| Variant | yeast fitness (ln) |
| --- | --- |
| GGUCCAUUGGCGUAAUGGUAACGCGUUUCCCUCCUAAGGAGAAGACUGCGGGUUCGAGUCCCGUAUGGGUUG | -0.4 |
| GCUCCUUUGGCGUAAUGGUAACGCGUCUCCCUCCUAAGGAGACGACUGCGGGUUCGAGUCCCGUAUGGAUUG | -0.531 |
| GUUCCAUUGGCGUAAUGGUAACGCGUUUCCCUCCUAAGGAGACGAUUGCGGGUUCGAGUCCCGUAUGGGGUG | -0.28 |
| ACUCCUUUGGCGUAAUGGUAACGCGUCUCCCUCCUAAGGAGACGAUUGCGGGUUCGAGUCCCGUAAGGGGCG | -0.25 |
| ACUCCGUUGGCGUAAUGGUAACGCGUCUCCCUCCUAAGGAGAAGAUUGCGGGUUCGAGUCCCGUACGGAGUG | 0.000912 |
| GUUCCGUUGGCGUAAUGGUAACGCGUCUCCCUCCUAAGGAGACGAUUGCGGGUUCGAGUCCCGUAUGGGGCG | -0.117 |
| ACUCCGUUGGCGUAAUGGUAACGCGUUUCCCUCCUAAGGAGACGAUUGCGGGUUCGAGUCCCGUACGGGGUG | -0.0168 |
| GUUCCUUUGGCGUAAUGGUAACGCGUCUCCCUCCUAAGGAGACGACUGCGGGUUCGAGUCCCGUAUGGGAUG | -0.394 |
| AGUCCAUUGGCGUAAUGGUAACGCGUCUCCCUCCUAAGGAGACGACUGCGGGUUCGAGUCCCGUAUGGAUUG | -0.443 |
| AGUCCAUUGGCGUAAUGGUAACGCGUCUCCCUCCUAAGGAGACGACUGCGGGUUCGAGUCCCGUACGGAGUG | -0.224 |
| GGUCCAUUGGCGUAAUGGUAACGCGUCUCCCUCCUAAGGAGAAGAUUGCGGGUUCGAGUCCCGUACGGAGCG | -0.0796 |
| GUUCCGUUGGCGUAAUGGUAACGCGUCUCCCUCCUAAGGAGAAGACUGCGGGUUCGAGUCCCGUAUGGAAUG | -0.173 |
| AUUCCUUUGGCGUAAUGGUAACGCGUUUCCCUCCUAAGGAGAAGAUUGCGGGUUCGAGUCCCGUAUGGGUCG | -0.454 |
| GGUCCAUUGGCGUAAUGGUAACGCGUUUCCCUCCUAAGGAGAAGAUUGCGGGUUCGAGUCCCGUAUGGGUCG | -0.0313 |
| GCUCCUUUGGCGUAAUGGUAACGCGUCUCCCUCCUAAGGAGAAGAUUGCGGGUUCGAGUCCCGUACGGGGCG | -0.0922 |
| AUUCCGUUGGCGUAAUGGUAACGCGUUUCCCUCCUAAGGAGAAGAUUGCGGGUUCGAGUCCCGUAAGGGGUG | -0.193 |
| GCUCCGUUGGCGUAAUGGUAACGCGUUUCCCUCCUAAGGAGACGACUGCGGGUUCGAGUCCCGUAUGGGUCG | -0.439 |
| GUUCCGUUGGCGUAAUGGUAACGCGUUUCCCUCCUAAGGAGAAGAUUGCGGGUUCGAGUCCCGUAUGGGUUG | -0.485 |
| GUUCCGUUGGCGUAAUGGUAACGCGUUUCCCUCCUAAGGAGACGAUUGCGGGUUCGAGUCCCGUAAGGAACG | -0.0786 |
| GUUCCUUUGGCGUAAUGGUAACGCGUCUCCCUCCUAAGGAGACGACUGCGGGUUCGAGUCCCGUAAGGGUCG | -0.215 |
| GCUCCAUUGGCGUAAUGGUAACGCGUCUCCCUCCUAAGGAGACGAUUGCGGGUUCGAGUCCCGUACGGGGCG | -0.241 |
| AGUCCGUUGGCGUAAUGGUAACGCGUCUCCCUCCUAAGGAGAAGACUGCGGGUUCGAGUCCCGUACGGGUCG | -0.232 |
| GCUCCAUUGGCGUAAUGGUAACGCGUUUCCCUCCUAAGGAGACGACUGCGGGUUCGAGUCCCGUACGGAGUG | -0.156 |
| AGUCCGUUGGCGUAAUGGUAACGCGUUUCCCUCCUAAGGAGACGACUGCGGGUUCGAGUCCCGUAAGGGAUG | -0.297 |
| AUUCCGUUGGCGUAAUGGUAACGCGUCUCCCUCCUAAGGAGAAGAUUGCGGGUUCGAGUCCCGUAUGGGAUG | -0.763 |

| Variant | yeast fitness (ln) |
| --- | --- |
| GGUCCUUUGGCGUAAUGGUAACGCGUUUCCCUCCUAAGGAGAAGAUUGCGGGUUCGAGUCCCGUACGGGAUG | -0.205 |
| GGUCCGUUGGCGUAAUGGUAACGCGUCUCCCUCCUAAGGAGACGACUGCGGGUUCGAGUCCCGUAAGGGGUG | -0.235 |
| ACUCCGUUGGCGUAAUGGUAACGCGUUUCCCUCCUAAGGAGACGAUUGCGGGUUCGAGUCCCGUAUGGAACG | -0.161 |
| GUUCCGUUGGCGUAAUGGUAACGCGUCUCCCUCCUAAGGAGAAGAUUGCGGGUUCGAGUCCCGUAAGGAGUG | -0.0671 |
| GCUCCAUUGGCGUAAUGGUAACGCGUUUCCCUCCUAAGGAGACGAUUGCGGGUUCGAGUCCCGUAUGGAAUG | -0.122 |
| GCUCCUUUGGCGUAAUGGUAACGCGUCUCCCUCCUAAGGAGAAGACUGCGGGUUCGAGUCCCGUACGGGUUG | -0.231 |
| GGUCCUUUGGCGUAAUGGUAACGCGUUUCCCUCCUAAGGAGACGAUUGCGGGUUCGAGUCCCGUAUGGAGUG | -0.315 |
| AUUCCGUUGGCGUAAUGGUAACGCGUCUCCCUCCUAAGGAGACGACUGCGGGUUCGAGUCCCGUACGGAAUG | -0.0202 |
| AUUCCAUUGGCGUAAUGGUAACGCGUUUCCCUCCUAAGGAGACGACUGCGGGUUCGAGUCCCGUACGGAACG | -0.204 |
| ACUCCUUUGGCGUAAUGGUAACGCGUCUCCCUCCUAAGGAGAAGAUUGCGGGUUCGAGUCCCGUAUGGAUCG | -0.0663 |
| AUUCCUUUGGCGUAAUGGUAACGCGUCUCCCUCCUAAGGAGAAGAUUGCGGGUUCGAGUCCCGUAAGGAUUG | -0.084 |
| AGUCCUUUGGCGUAAUGGUAACGCGUCUCCCUCCUAAGGAGACGAUUGCGGGUUCGAGUCCCGUAUGGAAUG | -0.371 |
| GCUCCUUUGGCGUAAUGGUAACGCGUUUCCCUCCUAAGGAGAAGAUUGCGGGUUCGAGUCCCGUACGGAUUG | -0.171 |
| AGUCCAUUGGCGUAAUGGUAACGCGUUUCCCUCCUAAGGAGAAGAUUGCGGGUUCGAGUCCCGUACGGGAUG | -0.269 |
| GGUCCAUUGGCGUAAUGGUAACGCGUUUCCCUCCUAAGGAGAAGAUUGCGGGUUCGAGUCCCGUAAGGGUUG | -0.385 |
| GUUCCGUUGGCGUAAUGGUAACGCGUUUCCCUCCUAAGGAGAAGAUUGCGGGUUCGAGUCCCGUAAGGGGCG | -0.124 |
| GGUCCGUUGGCGUAAUGGUAACGCGUUUCCCUCCUAAGGAGAAGAUUGCGGGUUCGAGUCCCGUAAGGGGUG | -0.184 |
| GGUCCAUUGGCGUAAUGGUAACGCGUUUCCCUCCUAAGGAGACGAUUGCGGGUUCGAGUCCCGUACGGAGUG | -0.201 |
| AUUCCAUUGGCGUAAUGGUAACGCGUCUCCCUCCUAAGGAGAAGAUUGCGGGUUCGAGUCCCGUAUGGAAUG | 0.000947 |
| GUUCCAUUGGCGUAAUGGUAACGCGUUUCCCUCCUAAGGAGAAGACUGCGGGUUCGAGUCCCGUAAGGGGUG | -0.288 |
| GGUCCUUUGGCGUAAUGGUAACGCGUUUCCCUCCUAAGGAGACGACUGCGGGUUCGAGUCCCGUAAGGAGUG | -0.253 |
| GCUCCUUUGGCGUAAUGGUAACGCGUUUCCCUCCUAAGGAGACGACUGCGGGUUCGAGUCCCGUAUGGGGCG | -0.426 |
| GUUCCUUUGGCGUAAUGGUAACGCGUCUCCCUCCUAAGGAGACGAUUGCGGGUUCGAGUCCCGUAAGGGUCG | -0.113 |
| AUUCCUUUGGCGUAAUGGUAACGCGUCUCCCUCCUAAGGAGAAGACUGCGGGUUCGAGUCCCGUAAGGAUUG | -0.159 |
| GUUCCAUUGGCGUAAUGGUAACGCGUUUCCCUCCUAAGGAGAAGAUUGCGGGUUCGAGUCCCGUAUGGAGCG | -0.0516 |
